{"source": "ChEMBL document CHEMBL1129387", "about": "“Synthesis and biological activity of 1 alpha, 25-dihydroxy-18-norvitamin D3 and 1 alpha, 25-dihydroxy-18,19-dinorvitamin D3” (1996)", "key": {"[1]": {"species_on_record": "Rattus norvegicus", "assay": "Intestinal Calcium Transport mobilization response of Vitamin D-Deficient Rats on a low-calcium diet(amount 500 pmol)", "assay_type": "functional", "in_short": "(§1)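 Vitamin D-deficient weanling male rats kept on a 0.02% Ca diet. Compound given intraperitoneally daily for 7 days in 0.1 mL of 95:5 propylene glycol/ethanol; controls got vehicle. Killed 24 h after the last dose. Intestinal Ca transport by everted sac (proximal 10 cm), reported as S/M ratio. At least 5 rats/group; mean ± SEM; Student's t-test.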"}, "[2]": {"species_on_record": "Rattus norvegicus", "assay": "Support of Intestinal Calcium Transport mobilization response of Vitamin D-Deficient Rats on a low-calcium diet(amount 1300 pmol)", "assay_type": "functional", "in_short": "as §1"}, "[3]": {"species_on_record": "Rattus norvegicus", "assay": "Support of Intestinal Calcium Transport mobilization response of Vitamin D-Deficient Rats on a low-calcium diet(amount 650 pmol)", "assay_type": "functional", "in_short": "as §1"}, "[4]": {"tested_on": "Rattus norvegicus", "assay": "Intestinal Calcium Transport mobilization response of Vitamin D-Deficient Rats to a single Intravenous Injection amount 260 pmol)", "assay_type": "functional", "in_short": "(§2)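 Vitamin D-deficient weanling male rats, 3 weeks on a 0.47% Ca diet then 1 week on 0.02% Ca. A single intravenous dose was given in 0.1 mL of 95:5 propylene glycol/ethanol, with vehicle controls. After 24 h, the proximal 10 cm of intestine was taken for everted-sac calcium transport, expressed as serosal:mucosal (S/M) Ca ratio. At least 5 rats/group; mean ± SEM.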"}, "[5]": {"tested_on": "Rattus norvegicus", "assay": "Bone Calcium mobilization response of Vitamin D-Deficient Rats to a single Intravenous Injection (amount 260 pmol)", "assay_type": "functional, organism-based", "in_short": "(§3)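 Vitamin D-deficient weanling male rats, 3 weeks on a 0.47% Ca diet then 1 week on 0.02% Ca. A single intravenous dose was given in 0.1 mL of 95:5 propylene glycol/ethanol, with vehicle controls. Serum calcium was measured by automatic titrator 24 h after dosing. The rise in serum Ca on the low-Ca diet is taken as bone calcium mobilization. At least 5 rats/group; mean ± SEM.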"}, "[6]": {"species_on_record": "Rattus norvegicus", "assay": "Support of Serum Calcium Transport mobilization response of Vitamin D-Deficient Rats on a low-calcium diet(amount 1300 pmol)", "assay_type": "functional, organism-based", "in_short": "(§4)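 Weanling male rats deficient in vitamin D, held on a low-calcium (0.02% Ca) diet, dosed intraperitoneally each day for 7 days in 0.1 mL of 95:5 propylene glycol/ethanol, with vehicle controls. Serum calcium was measured by automatic titrator 24 h after the last dose as the index of bone calcium mobilization. At least 5 rats/group; mean ± SEM; Student's t-test.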"}, "[7]": {"species_on_record": "Rattus norvegicus", "assay": "Support of Serum Calcium Transport mobilization response of Vitamin D-Deficient Rats on a low-calcium diet(amount 650 pmol)", "assay_type": "functional, organism-based", "in_short": "as §4"}, "[8]": {"species_on_record": "Rattus norvegicus", "assay": "Serum Calcium Transport mobilization response of Vitamin D-Deficient Rats on a low-calcium diet(amount 500 pmol)", "assay_type": "functional, organism-based", "in_short": "as §4"}, "[9]": {"species_on_record": "Rattus norvegicus", "assay": "Support of Intestinal Calcium Transport mobilization response of Vitamin D-Deficient Rats on a low-calcium diet(amount 130 pmol)", "assay_type": "functional", "in_short": "as §1"}, "[10]": {"species_on_record": "Rattus norvegicus", "assay": "Support of Intestinal Calcium Transport mobilization response of Vitamin D-Deficient Rats on a low-calcium diet(amount 260 pmol)", "assay_type": "functional", "in_short": "as §1"}, "[11]": {"species_on_record": "Rattus norvegicus", "assay": "Support of Intestinal Calcium Transport mobilization response of Vitamin D-Deficient Rats on a low-calcium diet(amount 500 pmol)", "assay_type": "functional", "in_short": "as §1"}, "[12]": {"species_on_record": "Rattus norvegicus", "assay": "Support of Intestinal Calcium Transport mobilization response of Vitamin D-Deficient Rats on a low-calcium diet(amount 1000 pmol)", "assay_type": "functional", "in_short": "as §1"}, "[13]": {"species_on_record": "Rattus norvegicus", "assay": "Support of Serum Calcium Transport mobilization response of Vitamin D-Deficient Rats on a low-calcium diet(amount 1000 pmol)", "assay_type": "functional, organism-based", "in_short": "as §4"}, "[14]": {"species_on_record": "Rattus norvegicus", "assay": "Support of Serum Calcium Transport mobilization response of Vitamin D-Deficient Rats on a low-calcium diet(amount 130 pmol)", "assay_type": "functional, organism-based", "in_short": "as §4"}, "[15]": {"species_on_record": "Rattus norvegicus", "assay": "Support of Serum Calcium Transport mobilization response of Vitamin D-Deficient Rats on a low-calcium diet(amount 260 pmol)", "assay_type": "functional, organism-based", "in_short": "as §4"}, "[16]": {"species_on_record": "Rattus norvegicus", "assay": "Support of Serum Calcium Transport mobilization response of Vitamin D-Deficient Rats on a low-calcium diet(amount 500 pmol)", "assay_type": "functional, organism-based", "in_short": "as §4"}, "[17]": {"tested_on": "Rattus norvegicus", "assay": "Intestinal Calcium Transport mobilization response of Vitamin D-Deficient Rats to a single Intravenous Injection of D3 (amount 260 pmol)", "assay_type": "functional", "in_short": "as §2"}, "[18]": {"tested_on": "Rattus norvegicus", "assay": "Bone Calcium mobilization response of Vitamin D-Deficient Rats to a single Intravenous Injection of (amount 260 pmol)", "assay_type": "functional, organism-based", "in_short": "as §3"}}, "note": "“And” between values parts separate entries of the source, which are not always exact repeats. Equal entries are not always repeated.", "data": [{"compound": "C=C1/C(=C\\C=C2/CCC[C@@H]3C([C@H](C)CCCC(C)(C)O)CC[C@@H]23)C[C@@H](O)C[C@@H]1O", "note": "(some centres undefined)", "values": [{"measurement": "Ca2+ transport", "setting": "[1]", "result": 4.1}, {"measurement": "Ca2+ transport", "setting": "[2]", "result": 5.5}, {"measurement": "Ca2+ transport", "setting": "[3]", "result": 5.4}, {"measurement": "Ca2+ transport", "setting": "[4]", "result": 3.9}, {"measurement": "Serum Ca2+", "setting": "[5]", "result": 4.4}, {"measurement": "Serum Ca2+", "setting": "[6]", "result": 5.6}, {"measurement": "Serum Ca2+", "setting": "[7]", "result": 5.2}, {"measurement": "Serum Ca2+", "setting": "[8]", "result": 5.1}]}, {"compound": "C[C@H](CCCC(C)(C)O)C1CC[C@H]2/C(=C/C=C3C[C@@H](O)C[C@H](O)C3)CCC[C@H]12", "note": "(some centres undefined)", "values": [{"measurement": "Ca2+ transport", "setting": "[9]", "result": 3.7}, {"measurement": "Ca2+ transport", "setting": "[10]", "result": 4.8}, {"measurement": "Ca2+ transport", "setting": "[11]", "result": 6.2}, {"measurement": "Ca2+ transport", "setting": "[12]", "result": 6.9}, {"measurement": "Serum Ca2+", "setting": "[13]", "result": 5.5}, {"measurement": "Serum Ca2+", "setting": "[14]", "result": 4.8}, {"measurement": "Serum Ca2+", "setting": "[15]", "result": 4.9}, {"measurement": "Serum Ca2+", "setting": "[16]", "result": 5.6}]}, {"compound": "C=C1/C(=C\\C=C2/CCC[C@]3(C)[C@@H]([C@H](C)CCCC(C)(C)O)CC[C@@H]23)C[C@@H](O)C[C@@H]1O", "note": "[CALCITRIOL]", "values": [{"measurement": "Ca2+ transport", "setting": "[1]", "result": 5.7}, {"measurement": "Ca2+ transport", "setting": "[9]", "result": 6.8}, {"measurement": "Ca2+ transport", "setting": "[10]", "result": 7.6}, {"measurement": "Ca2+ transport", "setting": "[17]", "result": 5}, {"measurement": "Serum Ca2+", "setting": "[18]", "result": 4.8}, {"measurement": "Serum Ca2+", "setting": "[14]", "result": 5.8}, {"measurement": "Serum Ca2+", "setting": "[15]", "result": "5.4 and 7.1"}, {"measurement": "Serum Ca2+", "setting": "[8]", "result": 5.5}]}]}
